Assay results published in ChEMBL document CHEMBL1125651, “Nucleosides and nucleotides. 95. Improved synthesis of 1-(2-azido-2-deoxy-beta-D-arabinofuranosyl)cytosine (cytarazid) and -thymine. Inhibitory spectrum of cytarazid on the growth of various human tumor cells in vitro” (J Med Chem, 1991).
≈ marks a conversion by molar mass, not a printed value.

What was measured:
SAOS-2 = experiment: In vitro inhibitory effect measured against human osteosarcoma SAOS-2 tumor cells; assay type: functional, cell-based
Procedure, shortened: (§1)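 Cells seeded at 1 × 10^4 cells/mL in RPMI 1640 with 10% heat-inactivated FBS and 50 μg/mL kanamycin. Cultured 72 h at 37 °C in a CO2 incubator with a range of compound concentrations. Viability read by MTT colorimetric assay at OD 570 nm against untreated control wells. IC50 is the μg/mL concentration giving 50% growth inhibition; representative of three separate experiments.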

SK-ES1 = experiment: In vitro inhibitory effect measured against human osteosarcoma SK-ES-1 tumor cells; assay type: functional, cell-based; procedure, shortened: as §1
QG-56 [1] = experiment: In vitro inhibitory effect measured against human lung suamous-cell carcinoma QG-56 tumor cells at 100 ug/mL; assay type: functional
Procedure, shortened: (§2)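 MTT viability assay after 72 h exposure at 37 °C in a CO2 incubator. Cells at 1 × 10^4 cells/mL in RPMI 1640 with 10% heat-inactivated FBS and 50 μg/mL kanamycin. Percent inhibition = [1 − OD570 of sample/OD570 of untreated control] × 100. Representative of three separate experiments.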

HOS [2] = experiment: In vitro inhibitory effect measured against human osteosarcoma HOS tumor cells at 100 ug/mL; assay type: functional; procedure, shortened: as §2
HT-1080 = experiment: In vitro inhibitory effect measured against human fibrosarcoma HT1080 tumor cells; assay type: functional, cell-based; procedure, shortened: as §1
KHOS-321H = experiment: In vitro inhibitory effect measured against human osteosarcoma KHOS-321H tumor cells; assay type: functional, cell-based; procedure, shortened: as §1
NCC = experiment: In vitro inhibitory effect measured against human renal cell carcinoma NCC-nu tumor cells; assay type: functional, cell-based; procedure, shortened: as §1
NUGC-4 [3] = experiment: In vitro inhibitory effect measured against human stomach adenocarcinoma NUGC-4 tumor cells at 100 ug/mL; assay type: functional; procedure, shortened: as §2
OST [4] = experiment: In vitro inhibitory effect measured against human osteosarcoma OST tumor cells at 100 ug/mL; assay type: functional; procedure, shortened: as §2
PC-13 [5] = experiment: In vitro inhibitory effect measured against human lung large-cell carcinoma PC-13 tumor cells at 100 ug/mL; assay type: functional; procedure, shortened: as §2
U2OS [6] = experiment: In vitro inhibitory effect measured against human osteosarcoma U20-S tumor cells at 100 ug/mL; assay type: functional; procedure, shortened: as §2
PC-3 [7] = experiment: In vitro inhibitory effect measured against human lung adenocarcinoma PC-3 tumor cells at 100 ug/mL; assay type: functional; procedure, shortened: as §2
PC-8 = experiment: In vitro inhibitory effect measured against human lung adenocarcinoma PC-8 tumor cells; assay type: functional, cell-based; procedure, shortened: as §1
PC-9 = experiment: In vitro inhibitory effect measured against human lung adenocarcinoma PC-9 tumor cells; assay type: functional, cell-based; procedure, shortened: as §1
MFH-ST [8] = experiment: In vitro inhibitory effect measured against human malignant fibrous histiocytoma MFH-ST tumor cells at 100 ug/mL; assay type: functional; procedure, shortened: as §2
MG-63 [9] = experiment: In vitro inhibitory effect measured against human osteosarcoma MG-63 tumor cells at 100 ug/mL; assay type: functional; procedure, shortened: as §2
MKN-28 = experiment: In vitro inhibitory effect measured against human stomach adenocarcinoma MKN-28 tumor cells; assay type: functional, cell-based; procedure, shortened: as §1
HOS-TE85 = experiment: In vitro inhibitory effect measured against human osteosarcoma MNNG-HOS tumor cells; assay type: functional, cell-based; procedure, shortened: as §1
ST-KM-1 [10] = experiment: In vitro inhibitory effect measured against human stomach adenocarcinoma ST-KM tumor cells at 100 ug/mL; assay type: functional; procedure, shortened: as §2
ST-KM-1 [11] = experiment: In vitro inhibitory effect measured against human stomach adenocarcinoma ST-KM tumor cells; assay type: functional, cell-based; procedure, shortened: as §1
T-24 = experiment: In vitro inhibitory effect measured against human bladder transitional cell carcinoma T-24 tumor cells; assay type: functional, cell-based; procedure, shortened: as §1
QG-56 [12] = experiment: In vitro inhibitory effect measured against human lung suamous-cell carcinoma QG-56 tumor cells; assay type: functional, cell-based; procedure, shortened: as §1
HOS [13] = experiment: In vitro inhibitory effect measured against human osteosarcoma HOS tumor cells; assay type: functional, cell-based; procedure, shortened: as §1
NUGC-4 [14] = experiment: In vitro inhibitory effect measured against human stomach adenocarcinoma NUGC-4 tumor cells; assay type: functional, cell-based; procedure, shortened: as §1
PC-13 [15] = experiment: In vitro inhibitory effect measured against human lung large-cell carcinoma PC-13 tumor cells; assay type: functional, cell-based; procedure, shortened: as §1
U2OS [16] = experiment: In vitro inhibitory effect measured against human osteosarcoma U20-S tumor cells; assay type: functional, cell-based; procedure, shortened: as §1
PC-3 [17] = experiment: In vitro inhibitory effect measured against human lung adenocarcinoma PC-3 tumor cells; assay type: functional, cell-based; procedure, shortened: as §1
PC-6 = experiment: In vitro inhibitory effect measured against human lung small-cell carcinoma PC-6 tumor cells; assay type: functional, cell-based; procedure, shortened: as §1
MFH-ST [18] = experiment: In vitro inhibitory effect measured against human malignant fibrous histiocytoma MFH-ST tumor cells; assay type: functional, cell-based; procedure, shortened: as §1
MG-63 [19] = experiment: In vitro inhibitory effect measured against human osteosarcoma MG-63 tumor cells; assay type: functional, cell-based; procedure, shortened: as §1
OST [20] = experiment: In vitro inhibitory effect measured against human osteosarcoma OST tumor cells; assay type: functional, cell-based; procedure, shortened: as §1

SMILES: Nc1ccn([C@@H]2O[C@H](CO)[C@@H](O)[C@@H]2O)c(=O)n1 [CYTARABINE]
- IC50 (SAOS-2): 2.7 µg/mL (≈ 11.1 µM)
- IC50 (SK-ES1): 0.09 µg/mL (≈ 0.37 µM)
- inhibition at 100 µg/mL (QG-56 [1]): 24.4%
- inhibition at 100 µg/mL (HOS [2]): 45.4%
- IC50 (HT-1080): 0.13 µg/mL (≈ 0.534 µM)
- IC50 (KHOS-321H): 0.27 µg/mL (≈ 1.11 µM)
- IC50 (NCC): 0.13 µg/mL (≈ 0.534 µM)
- inhibition at 100 µg/mL (NUGC-4 [3]): 49.9%
- inhibition at 100 µg/mL (OST [4]): 48%
- inhibition at 100 µg/mL (PC-13 [5]): 40%
- inhibition at 100 µg/mL (U2OS [6]): 43.9%
- inhibition at 100 µg/mL (PC-3 [7]): 46.2%
- IC50 (PC-8): 0.28 µg/mL (≈ 1.15 µM)
- IC50 (PC-9): 1.6 µg/mL (≈ 6.58 µM)
- inhibition at 100 µg/mL (MFH-ST [8]): 47.9%
- inhibition at 100 µg/mL (MG-63 [9]): 29.5%
- IC50 (MKN-28): 4.5 µg/mL (≈ 18.5 µM)
- IC50 (HOS-TE85): 2.6 µg/mL (≈ 10.7 µM)
- inhibition at 100 µg/mL (ST-KM-1 [10]): 48.6%

SMILES: [N-]=[N+]=N[C@H]1[C@H](O)[C@@H](CO)O[C@H]1n1ccc(N)nc1=O [CYTARAZID]
- IC50 (SAOS-2): 2.8 µg/mL (≈ 10.4 µM)
- IC50 (SK-ES1): 1.1 µg/mL (≈ 4.1 µM)
- IC50 (ST-KM-1 [11]): 1.1 µg/mL (≈ 4.1 µM)
- IC50 (T-24): 0.56 µg/mL (≈ 2.09 µM)
- IC50 (QG-56 [12]): 5.4 µg/mL (≈ 20.1 µM)
- IC50 (HOS [13]): 9.4 µg/mL (≈ 35 µM)
- IC50 (HT-1080): 1.6 µg/mL (≈ 5.96 µM)
- IC50 (KHOS-321H): 0.62 µg/mL (≈ 2.31 µM)
- IC50 (NCC): 1.8 µg/mL (≈ 6.71 µM)
- IC50 (NUGC-4 [14]): 1.4 µg/mL (≈ 5.22 µM)
- IC50 (PC-13 [15]): 18 µg/mL (≈ 67.1 µM)
- IC50 (U2OS [16]): 14 µg/mL (≈ 52.2 µM)
- IC50 (PC-3 [17]): 18 µg/mL (≈ 67.1 µM)
- IC50 (PC-6): 18 µg/mL (≈ 67.1 µM)
- IC50 (PC-8): 1.2 µg/mL (≈ 4.47 µM)
- IC50 (PC-9): 1 µg/mL (≈ 3.73 µM)
- IC50 (MFH-ST [18]): 14 µg/mL (≈ 52.2 µM)
- IC50 (MG-63 [19]): 30 µg/mL (≈ 112 µM)
- IC50 (MKN-28): 2.2 µg/mL (≈ 8.2 µM)
- IC50 (HOS-TE85): 1.5 µg/mL (≈ 5.59 µM)
- IC50 (OST [20]): 6.4 µg/mL (≈ 23.9 µM)
